Measurements published in ChEMBL document CHEMBL4373710, “DNA Structural Alteration Leading to Antibacterial Properties of 6-Nitroquinoxaline Derivatives” (J Med Chem, 2019).
Converted amounts (≈) assume the structure as drawn. The source made the active and inactive calls. No cut-off for these calls is given here.

Experiments:
DNA [1] = test: Induction of DNA condensation in Staphylococcus aureus assessed as nucleoid shrinkage at 10 uM after 1 hr by DAPI staining-based confocal laser scanning fluorescence microscopic analysis; type: nucleic-acid assay
Procedure, shortened: (§1)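 S. aureus grown 6 h at 37 °C, washed into PBS and exposed to 10 µM compound or 0.5% DMSO for 1 h at 37 °C with shaking. Fixed in paraformaldehyde for 30 min at 4 °C, then DAPI-stained for 5 min. Nucleoid and cell areas measured from phase contrast/DAPI images; N/C ratio from 35 cells over three independent experiments, mean ± SD.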

Calf thymus DNA = test: Binding affinity to calf thymus DNA by isothermal titration calorimetric analysis; type: nucleic-acid assay; details: Bos taurus
Staphylococcus aureus [2] = test: Disruption of cell membrane in Staphylococcus aureus assessed as accumulation of propidium iodide positive cells at 5 uM by flow cytometric analysis (reference value: 1.7%); type: functional
DNA [3] = test: Binding affinity to Staphylococcus aureus DNA assessed as relaxation of DNA strand at 1:1 compound to DNA ratio by atomic force microscopic analysis; type: nucleic-acid assay
Procedure, shortened: (§2)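 Isolated S. aureus genomic DNA (2.8 Mbp) treated with compound at increasing [compound]:[DNA bp] ratios, up to 3:1. Imaged by atomic force microscopy against untreated DNA.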

DNA [4] = test: Binding affinity to Staphylococcus aureus DNA assessed as DNA condensation at 3:1 compound to DNA ratio by atomic force microscopic analysis; type: nucleic-acid assay; procedure, shortened: as §2
DNA [5] = test: Binding affinity to DNA isolated from HEK293 cells assessed as change in B-DNA structure at 15 to 180 uM by circular dichroism method; type: ADME, cell-free; details: human, hek293, 180 µM
HEK293 [6] = test: Induction of morphological changes in HEK293 cells at 5 uM by propidium iodide staining based assay; type: cell-based; details: human, hek293, 5 µM
DNA [7] = test: Binding affinity to Escherichia coli pBR322 DNA assessed as DNA unwinding at 0.5:1 to 1.5:1 compound to DNA ratio by atomic force microscopic analysis; type: nucleic-acid assay
Procedure, shortened: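 Supercoiled pBR322 plasmid treated with compound at [compound]:[DNA bp] ratios of 0.5:1, 1:1, 1.5:1, 2:1 and 3:1. Imaged by atomic force microscopy, with DNA height measured and compared against untreated plasmid.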

Staphylococcus aureus [8] = test: Antibacterial activity against Staphylococcus aureus MTCC737 measured after 6 hrs by broth microdilution assay; type: functional; details: MTCC737, 6 h
Procedure, shortened: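 Broth microdilution per CLSI; 5×10^5 cfu/mL bacteria in LB broth; compounds from DMSO stocks, final DMSO under 0.6%, with DMSO control. Plates incubated at the strain's recommended growth temperature and time; growth read as OD600.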

DNA [9] = test: Inhibition of ethidium bromide binding to Staphylococcus aureus DNA by fluorescence assay; type: nucleic-acid assay
Procedure, shortened: (§3)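 Fluorescence intercalator displacement: S. aureus genomic DNA 10 µM plus EtBr 5 µM in 10 mM NaP pH 7, 10 mM NaCl, 1% DMSO, at 25 and 37 °C; titrated with 2.5–100 µM compound. Excitation 480 nm, emission 520–700 nm, inner-filter corrected, triplicates; Stern–Volmer analysis, F0/F = 1 + Ksv[Q].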

DNA [10] = test: Inhibition of ethidium bromide binding to Staphylococcus aureus DNA assessed as Stern-Volmer quenching constant by fluorescence assay; type: nucleic-acid assay; procedure, shortened: as §3
[11] = Binding affinity to pCDNA 3.1 (unknown origin) assessed as DNA unwinding effect at 2:1 to 4:1 compound to DNA ratio measured after 16 hrs by EtBr staining agarose gel shift assay
Procedure, shortened: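 pcDNA3.1 plasmid was grown in E. coli DH5α and used at 40 µM in 50 mM NaP, pH 7, with 10 mM NaCl. Mixed with compound at set [compound]:[DNA bp] ratios and held 16 h at 37 °C. Run on 1% agarose at 50 V for about 3 h, then stained with EtBr (1 µg/mL) for 5 min.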

Staphylococcus aureus [12] = test: Induction of morphological changes in Staphylococcus aureus assessed as changed population at 5 uM measured after 2 hrs by flow cytometric analysis (reference value: 5.71%); type: functional
DNA [13] = test: Inhibition of ethidium bromide binding to Staphylococcus aureus DNA in presence of 10 to 200 mM NaCl by fluorescence assay; type: nucleic-acid assay
Procedure, shortened: (§4)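 S. aureus genomic DNA (10 µM) with EtBr (5 µM) in 10 mM NaP pH 7, 10 mM NaCl and 1% DMSO, at 25 and 37 °C. Titrated with compound from 2.5 to 100 µM. Excitation 480 nm, emission scanned 520–700 nm, corrected for inner filter. Stern–Volmer analysis, triplicates. Variants: pH 6–8, or NaCl raised to 50 and 200 mM.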

Staphylococcus aureus [14] = test: Disruption of preformed biofilm in Staphylococcus aureus at 4 times MIC measured after 12 hrs by crystal violet staining based light microscopic analysis; type: functional
Procedure, shortened: (§5)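 Planktonic cells washed off; 1% crystal violet 10 min, solubilised in 30% acetic acid, A550 read; wells also imaged at 20X by light microscopy.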

DNA [15] = test: Inhibition of ethidium bromide binding to Staphylococcus aureus DNA at 37 degC by fluorescence assay; type: nucleic-acid assay; procedure, shortened: as §4
[16] = tested on: Staphylococcus epidermidis; test: Disruption of preformed biofilm in Staphylococcus epidermidis up to 4 times MIC measured after 12 hrs by crystal violet staining based light microscopic analysis; type: functional, organism-based; procedure, shortened: as §5
DNA [17] = test: Inhibition of ethidium bromide binding to Staphylococcus aureus DNA at pH 6 to 8 by fluorescence assay; type: nucleic-acid assay; procedure, shortened: as §4
DNA [18] = test: Induction of DNA condensation in Staphylococcus aureus assessed as decrease in nucleoid area at 10 uM after 1 hr by DAPI staining-based confocal laser scanning fluorescence microscopic analysis relative to control; type: nucleic-acid assay; parameters: scale not given: the % may be the effect or the level left; procedure, shortened: as §1
DNA [19] = test: Binding affinity to DNA isolated from HEK293 cells assessed as change in ellipticity at 262 nm at 15 to 180 uM by circular dichroism method; type: ADME, cell-free; details: human
DNA [20] = test: Binding affinity to Staphylococcus aureus DNA assessed as formation of DNA superstructure at 1:1 to 3:1 compound to DNA ratio by atomic force microscopic analysis; type: nucleic-acid assay; procedure, shortened: as §2
Staphylococcus aureus [21] = test: Disruption of preformed biofilm in Staphylococcus aureus at MIC measured after 12 hrs by crystal violet staining based light microscopic analysis; type: functional, organism-based; procedure, shortened: as §5
Staphylococcus aureus [22] = test: Induction of DNA breaks in Staphylococcus aureus at 3.5 uM by TUNEL staining based confocal laser scanning fluorescence microscopic analysis; type: functional, organism-based
Procedure, shortened: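 S. aureus treated with 3.5 µM or 0.5% DMSO; pelleted, fixed in 16% paraformaldehyde 30 min at 4°C, permeabilised with 0.2% Triton X-100 plus lysostaphin 0.05 mg/mL; TdT tailing with fluorescent nucleotides 60 min at 37°C, stopped with 2X SSC; confocal imaging with fluorescein filter.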

HEK293 [23] = test: Induction of DNA damage in HEK293 cells at 15 uM by TUNEL staining based confocal laser scanning fluorescence microscopic analysis; type: cell-based; details: human, hek293, 15 µM
Procedure, shortened: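 TUNEL in HEK 293 cells treated with 15 µM or 0.5% DMSO control; TdT incorporation of fluorescent nucleotides at strand-break 3′-OH ends, confocal imaging at 60X.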

Staphylococcus aureus [24] = test: Induction of morphological changes in Staphylococcus aureus assessed as change in microbe length at 5 uM by atomic force microscopic analysis (reference value: 1.37 +/- 0.09 micrometer); type: functional
Staphylococcus aureus [25] = test: Induction of morphological changes in Staphylococcus aureus assessed as changed population at 7.5 uM measured after 2 hrs by flow cytometric analysis (reference value: 5.71%); type: functional

SMILES: CN(C)CCCNc1nc2cc([N+](=O)[O-])ccc2nc1NCc1ccc(C(F)(F)F)cc1
- Activity (DNA [1]): Active
- Ka (Calf thymus DNA): 2.27 ×10⁴ /M
- Activity (Staphylococcus aureus [2]): 20.4%
- Activity (DNA [3]): Active
- Activity (DNA [4]): Active
- Activity (DNA [5]): Active
- Activity (HEK293 [6]): Non-Toxic
- Activity (DNA [7]): Active
- MIC (Staphylococcus aureus [8]): 1.79 µg/mL (≈ 3.99 µM)
- inhibition (DNA [9]): Dose-dependent effect
- KSV (DNA [10]): 1 ×10⁴ /M
- Activity [11]: Active
- Activity (Staphylococcus aureus [12]): 14.6%
- inhibition (DNA [13]): Active
- Activity (Staphylococcus aureus [14]): 100%
- inhibition (DNA [15]): Active
- Activity [16]: Active
- inhibition (DNA [17]): Active
- Activity (DNA [18]): 30%
- Activity (DNA [19]): Active
- Activity (DNA [20]): Active
- Activity (Staphylococcus aureus [21]): Active
- Activity (Staphylococcus aureus [22]): Active
- Activity (HEK293 [23]): Toxic
- Activity (Staphylococcus aureus [24]): 2.36 um
- Activity (Staphylococcus aureus [25]): 16.4%
